In ChEMBL document CHEMBL1148651, “Potent antitumor 9-anilinoacridines and acridines bearing an alkylating N-mustard residue on the acridine chromophore: synthesis and biological activity” (J Med Chem, 2006):

Columns and labels:
[1] = test system: MX1; test: Antiproliferative activity against human MX1 cell line; assay type: functional, cell-based
Summary of the method: (§1)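 Growth inhibition after 72 h continuous exposure. Solid tumour lines were read by sulforhodamine B. Six or seven concentrations per compound were tested in duplicate. IC50 came from median-effect (mass-action law) dose-effect analysis.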

[2] = test system: MX1; test: Antitumor activity against human MX1 cell line xenografted in nude mouse at 1.5 mg/kg, iv after 14 days; assay type: functional
Summary of the method: (§2)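 Nude mice were implanted subcutaneously with MX-1 tumour tissue (50 µg) on day 0. Doses were given iv via the tail vein every 2 or 3 days (Q2D or Q3D schedules) in 20 µL DMSO plus 180 µL saline. Tumour volume was measured by caliper (length × width × height). Result is T/C (%) on the stated day.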

[3] = test system: Mus musculus; test: Toxicity against nude mouse xenografted with human MX1 cell line assessed as weight loss at 1.5 mg/kg, iv after 14 days; assay type: functional
Summary of the method: (§3)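 MX-1 xenograft nude mice were implanted with 50 µg tissue subcutaneously on day 0. They were treated iv by tail vein every 2 or 3 days in 20 µL DMSO plus 180 µL saline. Toxicity is the maximum body weight loss (%) relative to initial pretreatment body weight, on the day indicated.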

[4] = test system: CCRF-CEM; test: Antiproliferative activity against human taxol resistant CCRF-CEM cell line; assay type: functional, cell-based
Summary of the method: (§4)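 Leukemic CCRF-CEM parent and resistant sublines were exposed for 72 h, then given phenazine methosulfate-XTT at 37 °C for 6 h. Absorbance was read at 450 and 630 nm. Six or seven concentrations were tested in duplicate, and IC50 came from median-effect plot analysis. Resistance fold is relative to the parent CCRF-CEM IC50.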

[5] = test system: CCRF-CEM; test: Antiproliferative activity against human vinblastine resistant CCRF-CEM cell line; assay type: functional, cell-based; summary of the method: as §4
[6] = test system: A549; test: Antiproliferative activity against human A549 cell line; assay type: functional, cell-based; summary of the method: as §1
[7] = test system: HCT-116; test: Antiproliferative activity against human HCT116 cell line; assay type: functional, cell-based; summary of the method: as §1
[8] = test system: CCRF-CEM; test: Antiproliferative activity against human CCRF-CEM cell line; assay type: functional, cell-based
[9] = test system: MX1; test: Antitumor activity against human MX1 cell line xenografted in nude mouse at 10 mg/kg, iv after 15 days; assay type: functional; summary of the method: as §2
[10] = test system: Mus musculus; test: Toxicity against nude mouse xenografted with human MX1 cell line assessed as weight loss at 10 mg/kg, iv after 13 days; assay type: functional; summary of the method: as §3
[11] = test system: Mus musculus; test: Toxicity against nude mouse xenografted with human MX1 cell line assessed as weight loss at 10 mg/kg, iv after 17 days; assay type: functional
[12] = test system: Mus musculus; test: Toxicity against nude mouse xenografted with human MX1 cell line assessed as weight loss at 10 mg/kg, iv after 19 days; assay type: functional
[13] = test system: MX1; test: Antitumor activity against human MX1 cell line xenografted in nude mouse at 2 mg/kg, iv after 14 days; assay type: functional; summary of the method: as §2
[14] = test system: Mus musculus; test: Toxicity against nude mouse xenografted with human MX1 cell line assessed as weight loss at 2 mg/kg, iv after 12 days; assay type: functional; summary of the method: as §3
[15] = test system: MX1; test: Antitumor activity against human MX1 cell line xenografted in nude mouse at 4 mg/kg, iv after 19 days; assay type: functional; summary of the method: as §2
[16] = test system: Mus musculus; test: Toxicity against nude mouse xenografted with human MX1 cell line assessed as weight loss at 4 mg/kg, iv after 17 days; assay type: functional; summary of the method: as §3
[17] = test system: Mus musculus; test: Toxicity against nude mouse xenografted with human MX1 cell line assessed as weight loss at 2 mg/kg, iv after 14 days; assay type: functional; summary of the method: as §3

| Compound | IC50 [1] [nM] | Activity [2] [%] | Activity [3] [%] | IC50 [4] [nM] | IC50 [5] [nM] | IC50 [6] [nM] | IC50 [7] [nM] | IC50 [8] [nM] | Activity [9] [%] | Activity [10] [%] | Activity [11] [%] | Activity [12] [%] | Activity [13] [%] | Activity [14] [%] | Activity [15] [%] | Activity [16] [%] | Activity [17] [%] |
| --- | --- | --- | --- | --- | --- | --- | --- | --- | --- | --- | --- | --- | --- | --- | --- | --- | --- |
| Cc1cc(N)cc(Nc2c3ccccc3nc3c(OCCCCN(CCCl)CCCl)cccc23)c1 | 10 | 6 | 8 | 61.1 | 54.5 | 8.9 | 9.1 | 3.7 |  |  |  |  |  |  |  |  |  |
| COc1cc(N)cc(Nc2c3ccccc3nc3c(OCCN(CCCl)CCCl)cccc23)c1 | 28.1 |  |  | 49.8 | 46.9 | 90.2 | 53.8 | 11.9 | 96 | 15 | 10 | 10 |  |  |  |  |  |
| Cc1ccc(N)cc1Nc1c2ccccc2nc2c(OCCCCN(CCCl)CCCl)cccc12 | 9.2 |  |  | 57.8 | 42.3 | 15.4 | 13.6 | 4.3 |  |  |  |  | 20 | 21 |  |  |  |
| Nc1cc(CO)cc(Nc2c3ccccc3nc3c(OCCCCN(CCCl)CCCl)cccc23)c1 | 2.4 |  |  | 40.5 | 111 | 5.3 | 9.5 | 4.2 |  |  |  |  |  |  |  |  |  |
| Cc1cc(N)cc(Nc2c3ccccc3nc3c(OCCN(CCCl)CCCl)cccc23)c1 | 21.9 |  |  | 21.7 | 18.8 | 44.9 | 23.2 | 4.1 |  |  |  |  |  |  | 79 | 15 |  |
| ClCCN(CCCl)CCOc1cccc2cc3ccccc3nc12 | 70.8 |  |  | 117 | 163 | 137 | 94.9 | 37.6 |  |  |  |  |  |  |  |  |  |
| COc1cc(N)cc(Nc2c3ccccc3nc3c(OCCCCN(CCCl)CCCl)cccc23)c1 | 5.6 |  |  | 43.9 | 51.3 | 19 | 13.8 | 4.2 |  |  |  |  | 77 |  |  |  | 8 |
| CC[C@]1(O)C[C@@H]2CN(CCc3c([nH]c4ccccc34)[C@@](C(=O)OC)(c3cc4c(cc3OC)N(C)[C@H]3[C@@](O)(C(=O)OC)[C@H](OC(C)=O)[C@]5(CC)C=CCN6CC[C@]43[C@@H]65)C2)C1 [VINBLASTINE] | 2 |  |  | 28.7 | 207 | 1.1 | 0.7 | 0.4 |  |  |  |  |  |  |  |  |  |
| CC(=O)O[C@H]1C(=O)[C@@]2(C)[C@H]([C@H](OC(=O)c3ccccc3)[C@]3(O)C[C@H](OC(=O)[C@H](O)[C@@H](NC(=O)c4ccccc4)c4ccccc4)C(C)=C1C3(C)C)[C@]1(OC(C)=O)CO[C@@H]1C[C@@H]2O [PACLITAXEL] | 22.5 |  |  | 484 | 1730 | 2.1 |  | 1.1 |  |  |  |  |  |  |  |  |  |
| OCc1cc(O)cc(Nc2c3ccccc3nc3c(OCCN(CCCl)CCCl)cccc23)c1 | 58 |  |  | 139 | 152 | 108 | 125 | 6.9 |  |  |  |  |  |  |  |  |  |
| Nc1cc(CO)cc(Nc2c3ccccc3nc3c(OCCN(CCCl)CCCl)cccc23)c1 | 6.6 |  |  | 63.3 | 126 | 32.4 | 7.7 | 6.7 |  |  |  |  |  |  |  |  |  |
| ClCCN(CCCl)CCCOc1cccc2cc3ccccc3nc12 | 82.7 |  |  | 150 | 253 | 166 | 135 | 35.3 |  |  |  |  |  |  |  |  |  |
| COc1ccc(Nc2c3ccccc3nc3c(OCCCCN(CCCl)CCCl)cccc23)cc1N | 5.6 |  |  | 89.9 | 86.5 | 19 | 8.3 | 5.9 |  |  |  |  |  |  |  |  |  |
| OCc1cc(O)cc(Nc2c3ccccc3nc3c(OCCCCN(CCCl)CCCl)cccc23)c1 | 7.2 |  |  | 117 | 338 | 25.1 | 9.1 | 5.9 |  |  |  |  |  |  |  |  |  |
| CCOC(=O)Nc1cc(CO)cc(Nc2c3ccccc3nc3c(OCCN(CCCl)CCCl)cccc23)c1 | 55.5 |  |  | 126 | 231 | 94 | 59.5 | 25.7 |  |  |  |  |  |  |  |  |  |
| Nc1cc(CO)cc(Nc2c3ccccc3nc3ccccc23)c1 |  |  |  |  |  | 47 |  |  |  |  |  |  |  |  |  |  |  |
| Cc1ccc(N)cc1Nc1c2ccccc2nc2c(OCCN(CCCl)CCCl)cccc12 | 7.1 |  |  | 46.5 | 31.2 | 31.6 | 9 | 8 |  |  |  |  |  |  |  |  |  |
| COc1ccc(Nc2c3ccccc3nc3c(OCCN(CCCl)CCCl)cccc23)cc1N | 24.1 |  |  | 57.5 | 60.1 | 118 | 48.2 | 12.3 |  |  |  |  |  |  |  |  |  |
| ClCCN(CCCl)CCCCOc1cccc2cc3ccccc3nc12 | 82 |  |  | 393 | 308 | 226 | 118 | 51.2 |  |  |  |  |  |  |  |  |  |
